Active and inactive are the calls of the source. No cut-off for these calls is given here.
What was measured:
NHEK [1] = assay: Effect on TLR3 mRNA expression in NHEK cells at 500 uM preincubated for 2 days and measured after 24 hrs by TaqMan RTPCR analysis; type: functional, cell-based; conditions: Homo sapiens, time 2.0 day
NHEK [2] = assay: Effect on IL-6 expression in NHEK cells at 500 uM preincubated for 2 days and measured after 24 hrs by TaqMan RTPCR analysis; type: functional, cell-based; conditions: Homo sapiens, time 2.0 day
[3] = Chemical stability in pH 4.5 assessed as compound remaining at 10 uM measured after 1 hrs by LC-MS/MS analysis; type: physicochemical; conditions: buffer, pH 4.5, 1 h
In short: (§1)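 Compounds incubated in buffers at pH 1.2, 4.5 or 7.4 at 37 °C for 1 h; prodrug disappearance followed by LC–MS/MS as % remaining.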

[4] = Metabolic stability in mouse skin homogenate assessed as compound remaining at 10 uM measured after 1 hrs by LC-MS analysis; type: ADME, tissue-based, Skin of body; conditions: tissue homogenate
[5] = Metabolic stability in human skin homogenate assessed as compound remaining at 10 uM measured after 1 hrs by LC-MS analysis; type: ADME, tissue-based, Skin of body; conditions: tissue homogenate
[6] = Permeability of the compound at pH 7.4 incubated for 4 hrs by PAMPA-GIT assay; type: ADME; conditions: pH 7.4, 4 h
In short: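 PAMPA-GIT sandwich: acceptor filter coated with GIT-0 lipid; donor holds 10 μM compound in pH 7.4 buffer with 0.2% DMSO, acceptor pH 7.4 sink buffer; 4 h at room temperature; both compartments sampled by LC-MS/MS; effective permeability Pe calculated with membrane retention correction.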

[7] = Chemical stability in pH 7.4 assessed as compound remaining at 10 uM measured after 1 hrs by LC-MS/MS analysis; type: physicochemical; conditions: buffer, pH 7.4, 1 h; in short: as §1
[8] = Metabolic stability in mouse plasma assessed as compound remaining at 10 uM measured after 1 hrs by LC-MS analysis; type: ADME, cell-free
In short: (§2)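 Prodrugs (10 μM) spiked into mouse or human plasma, shaken at 37 °C; samples at 0 and 60 min quenched in cold acetonitrile with losartan internal standard, centrifuged, diluted, run by LC-HRMS; % remaining from analyte/IS peak-area ratio.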

[9] = Chemical stability in pH 1.2 assessed as compound remaining at 10 uM measured after 1 hrs by LC-MS/MS analysis; type: physicochemical; conditions: buffer, pH 1.2, 1 h; in short: as §1
[10] = Metabolic stability in human plasma assessed as compound remaining at 10 uM measured after 1 hrs by LC-MS analysis; type: ADME, cell-free; in short: as §2
[11] = Prodrug conversion in C57BL6 mouse plasma assessed as 4-methyl itaconic half life at 100 mg/kg, po measured after 24 hrs by LC-MS/MS analysis; type: ADME, organism-based; conditions: in vivo
In short: (§3)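 C57BL6 mice, 25–30 g, 8.5 weeks old, given 100 mg/kg (IA or 4-MI equivalent) orally in 10% DMSO/80% PEG/10% HBS, freshly prepared; killed at 0.25–24 h, n = 3 per time point; acidified plasma and stabilized skin homogenates, methanol precipitation with internal standards, LC-MS/MS (orbitrap); PK parameters as mean ± SEM.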

[12] = Toxicity in C57BL6 mouse assessed as body weight loss at 30 to 100 mg/kg, ip administrated daily and measured after 7 days; type: organism-based; conditions: in vivo, 168 h, dose 30-100 mg/kg, time 7 day
[13] = Immunomodulatory activity in NHEK cells assessed as inhibition of IL-6 mRNA expression at 100 uM preincubated for 2 days and measured after 24 hrs by TaqMan RTPCR analysis; type: functional; conditions: Homo sapiens, 48 h, time 2 day
[14] = Prodrug conversion in C57BL6 mouse skin assessed as 4-methyl itaconic AUC (0 to t) at 100 mg/kg, po measured after 24 hrs by LC-MS/MS analysis; type: ADME, organism-based, Skin of body; conditions: in vivo
[15] = Prodrug conversion in C57BL6 mouse plasma assessed as 4-methyl itaconic AUC (0 to t) at 100 mg/kg, po measured after 24 hrs by LC-MS/MS analysis; type: ADME, organism-based; conditions: in vivo
[16] = Toxicity in C57BL6 mouse assessed as hematological changes at 30 to 100 mg/kg, ip measured after 7 days; type: organism-based; conditions: in vivo, 168 h, dose 30-100 mg/kg, time 7 day
[17] = Prodrug conversion in C57BL6 mouse skin assessed as 4-methyl itaconic half life at 100 mg/kg, po measured after 24 hrs by LC-MS/MS analysis; type: ADME, organism-based, Skin of body; conditions: in vivo; in short: as §3
[18] = Prodrug conversion in C57BL6 mouse skin assessed as 4-methyl itaconate Tmax at 100 mg/kg, po measured after 24 hrs by LC-MS/MS analysis; type: ADME, organism-based, Skin of body; conditions: in vivo; in short: as §3
[19] = Prodrug conversion in po dosed C57BL6 mouse skin assessed as 4-methyl itaconic concentration measured after 24 hrs; type: ADME, organism-based, Skin of body; conditions: in vivo
[20] = Cytotoxicity against NHEK cells assessed as cell viability at 100 uM measured after 8 hrs by CellTiter-Glo assay relative to control; type: toxicity, cell-based; conditions: human
In short: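 Primary normal human epidermal keratinocytes, expanded and seeded, exposed to 1, 10, 30 or 100 μM for 8 h; viability by CellTiter-Glo luminescence as % viable.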

[21] = Immunomodulatory activity in NHEK cells assessed as inhibition of Poly(I:C)/IFN-gamma induced IL-1 beta expression at >= 10 uM by TaqMan RTPCR analysis relative to control; type: functional, Homo sapiens; design: scale not given: the % may be the effect or the level left
In short: (§4)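 Primary human keratinocytes seeded, held overnight at 37 °C, 5% CO2, then stimulated with Poly(I:C) 50 μg/mL plus IFNγ 5 ng/mL, with or without prodrug at 1, 10, 30 or 100 μM; gene induction measured at 8 h.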

[22] = Immunomodulatory activity in NHEK cells assessed as inhibition of IFN-gamma induced CXCL11 expression at 30 to 100 uM by TaqMan RTPCR analysis relative to control; type: functional, Homo sapiens; conditions: dose 30-100 µM; in short: as §4
[23] = Prodrug conversion in C57BL6 mouse plasma assessed as 4-methyl itaconate Tmax at 100 mg/kg, po measured after 24 hrs by LC-MS/MS analysis; type: ADME, organism-based; conditions: in vivo; in short: as §3
[24] = Prodrug conversion in C57BL6 mouse skin assessed as 4-methyl itaconate Cmax at 100 mg/kg, po measured after 24 hrs by LC-MS/MS analysis; type: ADME, organism-based, Skin of body; conditions: in vivo; in short: as §3
[25] = Prodrug conversion in C57BL6 mouse plasma assessed as 4-methyl itaconate Cmax at 100 mg/kg, po measured after 24 hrs by LC-MS/MS analysis; type: ADME, organism-based; conditions: in vivo; in short: as §3
[26] = Immunomodulatory activity in NHEK cells assessed as inhibition of IFN-gamma induced CXCL11 expression at 100 uM by TaqMan RTPCR analysis relative to control; type: functional; conditions: Homo sapiens; in short: as §4
[27] = Immunomodulatory activity in NHEK cells assessed as inhibition of IFN-gamma induced CXCL10 expression at 100 uM by TaqMan RTPCR analysis relative to control; type: functional; conditions: Homo sapiens; in short: as §4
NHEK [28] = assay: Immunomodulatory activity in NHEK cells assessed as inhibition of Poly(I:C)/IFN-gamma induced IL-1 beta expression at 100 uM by TaqMan RTPCR analysis; type: functional, cell-based; conditions: Homo sapiens; in short: as §4

C=C(CC(=O)O)C(=O)O
Activity (NHEK [1]): inactive | Activity (NHEK [2]): inactive

C=C(CC(=O)OCc1oc(=O)oc1C)C(=O)OCc1oc(=O)oc1C
Stability [3]: 91% | Stability [4]: 0% | Stability [5]: 30% | permeability [6]: 17 10^-6 cm/s | Stability [7]: 91% | Stability [8]: 0% | Stability [9]: 102% | Stability [10]: 0%

C=C(CC(=O)OCc1oc(=O)oc1C)C(=O)OC
Stability [3]: 97% | Stability [4]: 0% | Stability [5]: 56% | permeability [6]: 16.3 10^-6 cm/s | Stability [7]: 69% | Stability [8]: 0% | Stability [9]: 100% | Stability [10]: 0%

C=C(CC(=O)OC)C(=O)OCc1oc(=O)oc1C
Stability [3]: 87% | Stability [4]: 16% | Stability [5]: 76% | permeability [6]: 15.4 10^-6 cm/s | Stability [7]: 99% | Stability [8]: 0% | Stability [9]: 98% | Stability [10]: 0%

C=C(CC(=O)OC)C(=O)OCOC(=O)C(C)(C)C
Stability [3]: 109% | Stability [4]: 5.3% | Stability [5]: 15% | permeability [6]: 33.2 10^-6 cm/s | Stability [7]: 94% | Stability [8]: 0% | Stability [9]: 99% | Stability [10]: 0%

C=C(CC(=O)OC)C(=O)OCOC(=O)OC(C)C
t1/2 [11]: 52.2 min | Stability [3]: 103% | Activity [12]: Non-toxic | Stability [4]: 0% | Stability [5]: 1.6% | inhibition at 100 µM [13]: > 90% | permeability [6]: 35.3 10^-6 cm/s | Stability [7]: 102% | Stability [8]: 0% | AUCt [14]: 234 nmol·h/g | AUCt [15]: 415 µM·h | Activity [16]: Non-toxic | t1/2 [17]: 58.2 min | Tmax [18]: 60 min | Drug metabolism [19]: > 100 µM | Stability [9]: 108% | Activity [20]: > 80% | Activity [21]: >50% | Stability [10]: 0% | inhibition (INH) [22]: >50% | Tmax [23]: 30 min | Cmax [24]: 192 nmol/g | Cmax [25]: 349 µM

C=C(CC(=O)OCOC(=O)C(C)(C)C)C(=O)OCOC(=O)C(C)(C)C
Stability [3]: 92% | Stability [4]: 0% | Stability [5]: 0% | permeability [6]: 35.8 10^-6 cm/s | Stability [7]: 104% | Stability [8]: 0% | Stability [9]: 106% | Stability [10]: 0%

C=C(CC(=O)OCOC(=O)OC(C)C)C(=O)OC
Stability [3]: 94% | Stability [4]: 0% | Stability [5]: 0% | inhibition at 100 µM [26]: < 50% | permeability [6]: 29.3 10^-6 cm/s | Stability [7]: 63% | Stability [8]: 0% | inhibition at 100 µM [27]: < 50% | Stability [9]: 98% | Activity [20]: > 80% | Stability [10]: 0% | Activity (NHEK [28]): Active
